Compound activity as filed in PubChem BioAssay.
An excerpt weighted towards active compounds, which were near 4.7% of everything screened.
Jurkat NFkB inh: lowers PMA/ionomycin-induced NF-kB signal in Jurkat cells | AID 435003 | inhibition, % at 4 µM | PMA/ionomycin-induced NF-kB luciferase reporter, luminescence | 0.53% of 330,000 active; in the data active means inhibition above about 50%
697 NFkB inh: lowers PMA/ionomycin-induced NF-kB signal in 697 B cells; 697 B-cell NF-kB luciferase reporter, 16 h; inhibition, % at 4 µM; 0.33% of 330,000 active; AID 435022; in the data active means inhibition above about 35%
VIM-2 inhibitor: blocks Pseudomonas aeruginosa VIM-2 metallo-beta-lactamase. AID 1527. purified VIM-2, nitrocefin hydrolysis, epi-absorbance fluorescence. inhibition, % at 5.6 µM. 0.89% of 290,000 active;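 active means inhibition above the mean of all tested compounds plus 3 SD, cutoff set per screening run, cut at about 7.5% in these data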;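 further: red hydrolysis product quenches plate fluorescence so inhibitors raise well fluorescence; 0% = enzyme with DMSO and 100% = DMSO without enzyme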
IMP-1 inh-1: blocks Pseudomonas aeruginosa IMP-1 metallo-beta-lactamase. purified IMP-1, nitrocefin hydrolysis, epi-absorbance fluorescence. inhibition, % at 5.6 µM. 0.45% of 290,000 active;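 active means inhibition above the mean plus 3 SD of all compounds in the same screening run, cut at about 4.5% in these data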;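 further: 0% = IMP-1 with DMSO and 100% = DMSO wells lacking enzyme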
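Assay system: purified IMP-1; Quantity: IMP-1 0.2 nM before substrate addition; Medium: HEPES buffer pH 7.1 with ZnSO4 and Brij 35; Incubation: 15 min enzyme–compound preincubation, then 25 min nitrocefin reaction, 25 °C; Signal: fluorescence quenching readout, ex 480/em 530 nm; Controls: DMSO with and without IMP-1; Repeats: singlicate testing.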
Mdm2-MdmX inh: disrupts the human Mdm2-MdmX interaction. O15151+Q00987. SaOS-2 split-luciferase Mdm2/MdmX complementation, luminescence. inhibition, % at 8 µM. 3% of 330,000 active;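 active means inhibition of at least 50% at 8 µM in the primary screen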
aSyn 5UTR inh: MLPCN primary screen, SNCA 5' untranslated region; alpha-synuclein 5'UTR reporter, inhibitor activity; inhibition, % (tested at 7.5 µM); 0.82% of 300,000 active; in the data active means inhibition above about 60%;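 further: H4 neuroglioblastoma cells stably carrying SNCA 5'UTR luciferase fusion; 0% = DMSO wells and 100% = positive control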
IMP-1 inh-2: blocks IMP-1 metallo-beta-lactamase in VIM-2 selectivity screen; shares compounds with VIM-2 inhibitor; purified IMP-1, nitrocefin hydrolysis, epi-absorbance fluorescence; inhibition, % at 5.6 µM; 1,300 tested, under 10 active; call rule not given here;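 further: 0% = enzyme with vehicle and 100% = vehicle without enzyme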
VIM-2 FRET ctr: VIM-2 FRET inhibition, artifact counter-screen; inhibition, % at 5.6 µM; shares compounds with VIM-2 inhibitor; 23% of 1,300 active; purified VIM-2, CCF2 FRET substrate hydrolysis;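 active means inhibition above the mean of all tested compounds plus 3 SD, cut at about 19% in these data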;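 further: 0% = VIM-2 plus DMSO and 100% = no enzyme wells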
TEM-1 counter: selectivity counter-screen for VIM-2 inhibitors: E. coli TEM-1 inhibitors. shares compounds with VIM-2 inhibitor. Purified TEM-1, nitrocefin hydrolysis, epi-absorbance fluorescence. AID 1866. inhibition, % at 5.6 µM. 3% of 1,300 active;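 active means inhibition above that campaign's mean inhibition plus 3 SD, cut at about 0.46% in these data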;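 further: 0% = TEM-1 with DMSO and 100% = TEM-1 with 100 µM potassium clavulanate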
Target sequence (P62593 whole entry, looked up): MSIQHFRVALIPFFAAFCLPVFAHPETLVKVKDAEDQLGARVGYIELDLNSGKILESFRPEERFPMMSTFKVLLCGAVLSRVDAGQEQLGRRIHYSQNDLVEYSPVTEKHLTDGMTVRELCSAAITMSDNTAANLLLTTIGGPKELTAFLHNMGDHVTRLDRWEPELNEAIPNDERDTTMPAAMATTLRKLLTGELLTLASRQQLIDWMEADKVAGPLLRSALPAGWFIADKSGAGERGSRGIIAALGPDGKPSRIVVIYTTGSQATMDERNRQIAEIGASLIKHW
VIM-2 inh conf: confirmation of P. aeruginosa VIM-2 metallo-beta-lactamase inhibitors; shares compounds with VIM-2 inhibitor; purified VIM-2, nitrocefin hydrolysis, epi-absorbance; inhibition, % at 5.6 µM; 96% of 1,300 active; AID 2187;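 active means inhibition of the VIM-2 beta-lactamase enzyme above about 11% from the earlier first-round screen, limit read from the data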;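 further: 0% = VIM-2 with DMSO and 100% = buffer wells without enzyme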
* hit, by the source's call; x = no result given.

SMILES	Jurkat NFkB inh	697 NFkB inh	VIM-2 inhibitor	IMP-1 inh-1	Mdm2-MdmX inh	aSyn 5UTR inh	IMP-1 inh-2	VIM-2 FRET ctr	TEM-1 counter	VIM-2 inh conf
CCOc1ccc(/C=C2/Sc3ccc(C(=O)NCC4CCCO4)cc3N(C)C2=O)cc1OC (stereo unspecified)	6	-13	8.6*	0	40	22	x	x	x	x
CC(CC(=O)NCCc1ccc(F)cc1)c1ccccc1 (stereo unspecified)	4	1	-1	-4	8	-29	x	x	x	x
O=C(Nc1ccc(Cl)cc1Cl)NC1CCCC1	-26	-49	-1	-2	0	-74	x	x	x	x
Cc1nnc2c(N3CCN(CCO)CC3)nc3ccccc3n12	10	-1	13*	-3	-5	11	-5	-1	-4	14*
Brc1ccc(CSc2ccc3nnc(-c4ccccn4)n3n2)cc1	7	-5	25*	-3	-2	2	-4	-4	-7	52*
CN1CCN(c2ccc(NC(=O)c3cccc(OCc4ccccc4)c3)cc2)CC1	-72	-51	12*	-1	43	-85	-3	0	-5	28*
COc1ccc(Nc2cc(C)nc3nc(C)nn23)cc1Cl	-15	0	19*	-2	9	-18	-3	-3	-4	29*
COc1ccc(Cl)cc1C(=O)NNC(=O)CCNS(=O)(=O)c1ccccc1	-22	-15	x	x	-6	x	x	x	x	x
CNC(=O)c1c(NC(=O)c2ccc(S(=O)(=O)N3CCCCC3C)cc2)sc2c1CCN(C)C2 (stereo unspecified)	3	8	22*	3	28	-20	-3	2	-6	30*
O=C(COc1cc2oc(=O)c3c(c2cc1Cl)CCC3)NCCCN1CCCC1=O	0	14	18*	-3	-1	-7	-2	0	-6	32*
O=C1CSc2ccc(S(=O)(=O)NCc3ccccc3Cl)cc2N1	-4	-17	1	1	9	8	x	x	x	x
CCCc1cc(C(=O)NNC(=S)NC2CCCCC2)cs1	-28	-71	-3	-2	5	-29	x	x	x	x
Cn1ccnc1C(O)c1ccccc1 (stereo unspecified)	9	14	-1	-2	8	-29	x	x	x	x
CCc1c(C)c(C#N)c2nc3ccccc3n2c1NC	-3	7	14*	-3	17	19	-4	1	-7	21*
Cc1ccc(OCc2ccc(C(=O)Nc3cc(C)on3)o2)c([N+](=O)[O-])c1	17	-12	-1	-4	-2	17	x	x	x	x
COC(=O)c1ccccc1Nc1cc(C)nc2nc(C)nn12	7	-4	13*	-1	13	2	-3	2	-5	29*
COc1cc(/C=C/C(=O)OCC(=O)N2CCN(C(=O)c3ccco3)CC2)ccc1O	-8	-6	-4	-2	-8	-19	x	x	x	x
COCCCNC(=O)c1cc2c(=O)n(C)c3ccccc3c2n1C	16	-4	7.8*	-3	19	6	x	x	x	x
Cc1ccc(C(=O)NC(=S)Nc2ccc(S(=O)(=O)N3CCN(C)CC3)cc2)cc1	3	-16	31*	-2	24	-8	-2	0	-8	63*
Cc1cc(=O)oc2c3c(cc(OCC(=O)N4CCC(C(=O)O)CC4)c12)OC(C)(C)CC3	15	9	0	-4	-3	-3	x	x	x	x
COC(=O)c1c(NC(=O)c2cccc(N3C(=O)CCC3=O)c2)sc2c1CCN(C(C)=O)C2	24	9	24*	-3	26	0	-4	-2	-7	39*
C=CCn1c(C2CC2)n[nH]c1=S	-7	9	15*	-2	-2	4	-3	37*	-7	23*
CCCC(=O)N1c2ccccc2[C@@H](N(C(C)=O)c2ccccc2)C[C@H]1C	-1	18	-2	-1	21	18	x	x	x	x
Cc1ccc(-c2nn3cnnc3c3ccccc23)cc1	1	-3	17*	-1	-25	15	-3	2	-5	27*
Cc1cc(OCC(=O)N2CCC[C@@H]2C(=O)O)c2c(C)c(C)c(=O)oc2c1	-20	13	27*	-3	14	16	-3	51*	-5	33*
SMILES	Jurkat NFkB inh	697 NFkB inh	VIM-2 inhibitor	IMP-1 inh-1	Mdm2-MdmX inh	aSyn 5UTR inh	IMP-1 inh-2	VIM-2 FRET ctr	TEM-1 counter	VIM-2 inh conf
Cn1c(C(=O)NCCCN2CCCCCC2)cc2c(=O)n(C)c3ccccc3c21	-20	19	22*	1	11	x	0	-2	-4	29*
O=C(O)c1ccccc1NS(=O)(=O)c1cccc(C(F)(F)F)c1	14	5	1	-4	20	-22	x	x	x	x
O=C(N=C1SC2CS(=O)(=O)CC2N1c1ccc(Cl)c(Cl)c1)C1CCCO1 (stereo unspecified)	7	19	-2	-3	8	-4	x	x	x	x
C=C(C)COc1ccc(-c2[nH]ncc2-c2ccccc2OC)c(O)c1	16	-31	-8	-5	49	-34	x	x	x	x
O=C(COc1ccc2c3c(c(=O)oc2c1)CCC3)NCCN1CCOCC1	-14	5	19*	-1	17	-4	-3	-16	-5	25*
COc1ccccc1-c1nc(C#N)c(NCCCn2ccnc2)o1	10	0	18*	-1	3	-19	-4	-6	-5	35*
CCCN1CCN(CCCNC(=O)c2cc3c(=O)n(C)c4ccccc4c3n2C)CC1	x	x	16*	-5	x	-27	-3	4	-5	30*
CCCCn1c(SCC(=O)NNC(=O)c2ccccc2)n[nH]c1=O	-1	1	x	x	4	x	x	x	x	x
O=C(Nc1ccc2c(c1)OCCO2)c1ccc(Br)cc1	-138	-75	-1	0	-196	-78	x	x	x	x
O=C(/C=C/c1cccc2ccccc12)c1ccncc1	x	x	1	-2	x	-14	x	x	x	x
CN(C)CCN(Cc1ccco1)C(=O)c1cc2c(Cl)nc3ccccc3c2s1	4	-13	13*	-1	21	11	-2	0	-4	36*
Cc1cccc(NC(=O)CCN2C(=O)C3C4C=CC(C4)C3C2=O)c1 (stereo unspecified)	9	-8	-4	-5	-12	-1	x	x	x	x
CC(=O)Nc1cccc(Oc2nc(C(F)(F)F)nc3ccccc23)c1	4	6	14*	-4	34	13	-3	-1	-7	26*
